From article PMC12032937 (iScience, 2025)

Columns and labels:
mPRε [1] = biological target: T1, mPRε (Mus musculus, UniProt Q6TCG2); test: PKA activation; format: cell-based; conditions: mPRε-GFP cells, 20 min; for PKA activation, pPKA/PKA normalized to control (100%): mean ± SEM, n=4; for increase in PKA activation compared to control treatment: increase above control (100%)
T1 sequence (Q6TCG2 1-375): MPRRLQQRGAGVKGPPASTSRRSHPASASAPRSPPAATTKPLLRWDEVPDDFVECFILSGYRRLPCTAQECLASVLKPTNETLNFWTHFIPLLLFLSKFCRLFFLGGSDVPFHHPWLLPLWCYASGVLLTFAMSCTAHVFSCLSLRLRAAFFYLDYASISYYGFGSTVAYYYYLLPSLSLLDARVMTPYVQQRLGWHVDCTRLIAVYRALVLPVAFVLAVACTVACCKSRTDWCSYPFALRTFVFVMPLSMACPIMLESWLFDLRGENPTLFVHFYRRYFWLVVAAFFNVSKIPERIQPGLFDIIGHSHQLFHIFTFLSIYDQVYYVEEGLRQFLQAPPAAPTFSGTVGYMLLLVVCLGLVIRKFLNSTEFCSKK
Procedure, shortened: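 MDA-MB-231 cells lentivirally expressing mouse mPRε-C-terminal GFP, FACS-selected clonal line, kept in DMEM/10% charcoal-stripped FBS, passage ≤20. Treated 20 min with test compound at 3–300nM, lysed in RIPA with phosphatase inhibitors, immunoblotted for phospho and total kinase. Ratio normalized to control within the line, then to host MDA231 cells; n = 4 separate passages; two-way ANOVA, Sidak post hoc.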

mPRδ [2] = biological target: T2, mPRδ (Mus musculus, UniProt Q6TCG5); test: Gq luminescent reporter assay; format: cell-based
T2 sequence (Q6TCG5 1-343): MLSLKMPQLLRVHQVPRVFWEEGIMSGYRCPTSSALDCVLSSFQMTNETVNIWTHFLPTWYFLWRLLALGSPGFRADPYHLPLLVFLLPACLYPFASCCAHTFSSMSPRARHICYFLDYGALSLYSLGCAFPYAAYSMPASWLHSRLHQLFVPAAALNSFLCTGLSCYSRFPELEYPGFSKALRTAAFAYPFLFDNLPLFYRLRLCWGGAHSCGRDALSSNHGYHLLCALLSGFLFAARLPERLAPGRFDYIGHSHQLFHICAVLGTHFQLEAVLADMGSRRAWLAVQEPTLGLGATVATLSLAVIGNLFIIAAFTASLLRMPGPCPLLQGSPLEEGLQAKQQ

mPRδ [3] = biological target: T2, mPRδ; test: PKC activation; format: cell-based; conditions: mPRδ-GFP cells, 300nM, 20 min, increase above control (100%)
mPRδ [4] = biological target: T2, mPRδ; test: PKA activation; format: cell-based; conditions: mPRδ-GFP cells, 20 min, mean ± SEM, n=4
mPRε [5] = biological target: T1, mPRε; test: Gs luminescent reporter assay; format: cell-based
Procedure, shortened: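 Clonal MDA-MB-231 cells stably expressing mouse mPRε with a C-terminal GFP tag, transfected (Lipofectamine 3000) with CRE-luciferase reporter, grown 72 h, then treated 6 h with a test compound concentration series; forskolin positive control. Lysed, luciferase luminescence read; runs kept only if positive control ≥2× untreated. Min/max scaled 0–100, curves fitted for EC50; n = 4.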

mPRδ [6] = conditions: MDA231 cells transiently transfected to express mPRδ; cited from earlier work

SMILES	PKA activation, pPKA/PKA normalized to control (100%) (mPRε [1]; 3nM) [%]	PKA activation, pPKA/PKA normalized to control (100%) (mPRε [1]; 10nM) [%]	increase in PKA activation compared to control treatment (mPRε [1]; 30nM) [%]	PKA activation, pPKA/PKA normalized to control (100%) (mPRε [1]; 30nM) [%]	increase in PKA activation compared to control treatment (mPRε [1]; 100nM) [%]	PKA activation, pPKA/PKA normalized to control (100%) (mPRε [1]; 100nM) [%]	increase in PKA activation compared to control treatment (mPRε [1]; 300nM) [%]	PKA activation, pPKA/PKA normalized to control (100%) (mPRε [1]; 300nM) [%]	EC50 (mPRδ [2]) [nM]	increase in PKC activation/phosphorylation compared to control treatment (mPRδ [3]) [%]	PKA activation, pPKA/PKA normalized to control (100%) (mPRδ [4]; 3nM) [%]	PKA activation, pPKA/PKA normalized to control (100%) (mPRδ [4]; 10nM) [%]	PKA activation, pPKA/PKA normalized to control (100%) (mPRδ [4]; 30nM) [%]	PKA activation, pPKA/PKA normalized to control (100%) (mPRδ [4]; 100nM) [%]	PKA activation, pPKA/PKA normalized to control (100%) (mPRδ [4]; 300nM) [%]	EC50 (mPRε [5]) [nM]	phosphorylation of ERK (mPRδ [6])
CC(=O)[C@H]1CC[C@H]2[C@@H]3CC[C@H]4C[C@H](O)CC[C@]4(C)[C@H]3CC[C@]12C [ALLO, allopregnanolone]	105.57 ± 15.02	130.55 ± 16.45	53.44	153.4 ± 19.57	60.49	160.49 ± 20.14	64.44	164.44 ± 15.71	11.3	43.58 ± 5.34	86.327 ± 5.39	91.441 ± 4.66	83.155 ± 4.54	98.624 ± 11.00	103.26 ± 14.05	2.5	significant increase
CC(=O)[C@H]1CC[C@H]2[C@@H]3CCC4=CC(=O)CC[C@]4(C)[C@H]3CC[C@]12C [progesterone]																	significant increase
